Results taken from ChEMBL document CHEMBL4414574, “Structure-Based Discovery and Development of a Series of Potent and Selective Bromodomain and Extra-Terminal Protein Inhibitors” (J Med Chem, 2019).
pIC50: −log10 of the molar value. Activity calls are given as the source filed them. The calls are words filed in the database; no cut-off is given here.

Tests used:
[1] = molecular target: T1, Bromodomain-containing protein 4 (Homo sapiens, UniProt O60885); test: Displacement of 5-FITC labelled (+)-JQ1 from His6-tagged human BRD4 bromodomain 1 expressed in Escherichia coli BL21(DE3) )-codon plus-RIL cells incubated for 4 hrs in dark condition by fluorescence anisotropy binding assay
[2] = test system: MM1.S; test: Antiproliferative activity against human MM1S cells after 72 hrs by CCK8 or SRB assay; format: functional, cell-based
How it was run: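 IC50 against MM.1S cell proliferation was taken as the mean of three independent experiments, each run in triplicate, reported with SEM.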

[3] = molecular target: Bromodomain-containing protein 2 (Homo sapiens) (UniProt P25440); test: Inhibition of BRD2 bromodomain 1 (unknown origin)
[4] = molecular target: Bromodomain-containing protein 2 (Homo sapiens) (UniProt P25440); test: Inhibition of BRD2 bromodomain 2 (unknown origin)
How it was run: (§1)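 Bromodomain binding panel (32 bromodomains) screened at 1 μM; primary binding read-out reported as percent of control, lower values meaning stronger binding.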

[5] = molecular target: T1, Bromodomain-containing protein 4; test: Inhibition of BRD4 bromodomain 1 (unknown origin)
How it was run: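 BRD4 BD1 (His6-tagged, E. coli BL21(DE3)-expressed, Ni-NTA purified) at 10 nM with 5 nM FITC-labelled (+)-JQ1 tracer; 50 mM HEPES pH 7.4, 150 mM NaCl, 0.5 mM CHAPS, DMSO 2‰ final; graded inhibitor; 4 h dark equilibration at room temperature; fluorescence anisotropy read (ex 485/em 530 nm). IC50 from two independent experiments in duplicate, mean ± SEM.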

[6] = molecular target: Histone acetyltransferase p300 (Homo sapiens) (UniProt Q09472); test: Inhibition of EP300 (unknown origin) at 1 uM; how it was run: as §1
[7] = molecular target: T1, Bromodomain-containing protein 4; test: Inhibition of BRD4 bromodomain 2 (unknown origin)
[8] = Tmax in ICR mouse at 10 mg/kg, po administered via gavage measured after 0.25 to 24 hrs by UPLC/MS analysis; format: ADME, organism-based; settings: in vivo
How it was run: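 Male ICR mice dosed orally (3, 10 or 100 mg/kg, per line) in 1% DMSO/0.5% HPMC vehicle; plasma drug levels measured.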

[9] = Cmax in ICR mouse at 10 mg/kg, po administered via gavage measured after 0.25 to 24 hrs by UPLC/MS analysis; format: ADME, organism-based; parameters: dose 10 mg/kg, route oral; settings: in vivo
How it was run: (§2)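 Male ICR mice dosed orally in 1% DMSO/0.5% HPMC vehicle; plasma or brain drug levels used to derive Tmax, Cmax, AUC0-t, AUC0-inf and T1/2.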

[10] = AUC (0 to t) in ICR mouse at 10 mg/kg, po administered via gavage measured after 0.25 to 24 hrs by UPLC/MS analysis; format: ADME, organism-based; parameters: time 0.25-24 hr, dose 10 mg/kg, route oral; settings: in vivo
How it was run: (§3)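 Male ICR mice were dosed orally in 1% DMSO/0.5% HPMC vehicle. Plasma (and brain, where stated) concentrations gave Tmax, Cmax, T1/2, AUC0-t and AUC0-inf.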

[11] = AUC (0 to infinity) in ICR mouse at 10 mg/kg, po administered via gavage measured after 0.25 to 24 hrs by UPLC/MS analysis; format: ADME, organism-based; parameters: dose 10 mg/kg, route oral, time infinity; settings: in vivo; how it was run: as §3
[12] = Half life in ICR mouse at 10 mg/kg, po administered via gavage measured after 0.25 to 24 hrs by UPLC/MS analysis; format: ADME, organism-based; settings: in vivo; how it was run: as §2
[13] = test system: MV4-11; test: Antiproliferative activity against human MV4-11 cells after 72 hrs by CCK8 or SRB assay; format: functional, cell-based
[14] = species on record: Homo sapiens; test: Antiproliferative activity against human TY82 cells after 72 hrs by CCK8 or SRB assay; format: functional, cell-based
[15] = test system: KG-1; test: Antiproliferative activity against human KG1 cells after 72 hrs by CCK8 or SRB assay; format: functional, cell-based
[16] = test system: RKO; test: Antiproliferative activity against human RKO cells after 72 hrs by CCK8 or SRB assay; format: functional, cell-based
[17] = test system: Hep 3B2; test: Antiproliferative activity against human Hep3B cells after 72 hrs by CCK8 or SRB assay; format: functional, cell-based
[18] = test system: NCI-H1299; test: Antiproliferative activity against human NCI-H1299 cells after 72 hrs by CCK8 or SRB assay; format: functional, cell-based
[19] = test system: NCI-H522; test: Antiproliferative activity against human NCI-H522 cells after 72 hrs by CCK8 or SRB assay; format: functional, cell-based
[20] = test system: MDA-MB-468; test: Antiproliferative activity against human MDA-MB-468 cells after 72 hrs by CCK8 or SRB assay; format: functional, cell-based
[21] = test system: HT-29; test: Antiproliferative activity against human HT-29 cells after 72 hrs by CCK8 or SRB assay; format: functional, cell-based
[22] = test system: AGS; test: Antiproliferative activity against human AGS cells after 72 hrs by CCK8 or SRB assay; format: functional, cell-based
[23] = test system: BT-549; test: Antiproliferative activity against human BT549 cells after 72 hrs by CCK8 or SRB assay; format: functional, cell-based
[24] = test system: SK-OV-3; test: Antiproliferative activity against human SKOV3 cells after 72 hrs by CCK8 or SRB assay; format: functional, cell-based
[25] = test system: MDA-MB-436; test: Antiproliferative activity against human MDA-MB-436 cells after 72 hrs by CCK8 or SRB assay; format: functional, cell-based
[26] = test system: HuTu80; test: Antiproliferative activity against human HuTu 80 cells after 72 hrs by CCK8 or SRB assay; format: functional, cell-based
[27] = test system: SW-620; test: Antiproliferative activity against human SW620 cells after 72 hrs by CCK8 or SRB assay; format: functional, cell-based
[28] = test system: A549; test: Antiproliferative activity against human A549 cells after 72 hrs by CCK8 or SRB assay; format: functional, cell-based

Sequence of Histone acetyltransferase p300 (Homo sapiens) (Q09472 whole entry): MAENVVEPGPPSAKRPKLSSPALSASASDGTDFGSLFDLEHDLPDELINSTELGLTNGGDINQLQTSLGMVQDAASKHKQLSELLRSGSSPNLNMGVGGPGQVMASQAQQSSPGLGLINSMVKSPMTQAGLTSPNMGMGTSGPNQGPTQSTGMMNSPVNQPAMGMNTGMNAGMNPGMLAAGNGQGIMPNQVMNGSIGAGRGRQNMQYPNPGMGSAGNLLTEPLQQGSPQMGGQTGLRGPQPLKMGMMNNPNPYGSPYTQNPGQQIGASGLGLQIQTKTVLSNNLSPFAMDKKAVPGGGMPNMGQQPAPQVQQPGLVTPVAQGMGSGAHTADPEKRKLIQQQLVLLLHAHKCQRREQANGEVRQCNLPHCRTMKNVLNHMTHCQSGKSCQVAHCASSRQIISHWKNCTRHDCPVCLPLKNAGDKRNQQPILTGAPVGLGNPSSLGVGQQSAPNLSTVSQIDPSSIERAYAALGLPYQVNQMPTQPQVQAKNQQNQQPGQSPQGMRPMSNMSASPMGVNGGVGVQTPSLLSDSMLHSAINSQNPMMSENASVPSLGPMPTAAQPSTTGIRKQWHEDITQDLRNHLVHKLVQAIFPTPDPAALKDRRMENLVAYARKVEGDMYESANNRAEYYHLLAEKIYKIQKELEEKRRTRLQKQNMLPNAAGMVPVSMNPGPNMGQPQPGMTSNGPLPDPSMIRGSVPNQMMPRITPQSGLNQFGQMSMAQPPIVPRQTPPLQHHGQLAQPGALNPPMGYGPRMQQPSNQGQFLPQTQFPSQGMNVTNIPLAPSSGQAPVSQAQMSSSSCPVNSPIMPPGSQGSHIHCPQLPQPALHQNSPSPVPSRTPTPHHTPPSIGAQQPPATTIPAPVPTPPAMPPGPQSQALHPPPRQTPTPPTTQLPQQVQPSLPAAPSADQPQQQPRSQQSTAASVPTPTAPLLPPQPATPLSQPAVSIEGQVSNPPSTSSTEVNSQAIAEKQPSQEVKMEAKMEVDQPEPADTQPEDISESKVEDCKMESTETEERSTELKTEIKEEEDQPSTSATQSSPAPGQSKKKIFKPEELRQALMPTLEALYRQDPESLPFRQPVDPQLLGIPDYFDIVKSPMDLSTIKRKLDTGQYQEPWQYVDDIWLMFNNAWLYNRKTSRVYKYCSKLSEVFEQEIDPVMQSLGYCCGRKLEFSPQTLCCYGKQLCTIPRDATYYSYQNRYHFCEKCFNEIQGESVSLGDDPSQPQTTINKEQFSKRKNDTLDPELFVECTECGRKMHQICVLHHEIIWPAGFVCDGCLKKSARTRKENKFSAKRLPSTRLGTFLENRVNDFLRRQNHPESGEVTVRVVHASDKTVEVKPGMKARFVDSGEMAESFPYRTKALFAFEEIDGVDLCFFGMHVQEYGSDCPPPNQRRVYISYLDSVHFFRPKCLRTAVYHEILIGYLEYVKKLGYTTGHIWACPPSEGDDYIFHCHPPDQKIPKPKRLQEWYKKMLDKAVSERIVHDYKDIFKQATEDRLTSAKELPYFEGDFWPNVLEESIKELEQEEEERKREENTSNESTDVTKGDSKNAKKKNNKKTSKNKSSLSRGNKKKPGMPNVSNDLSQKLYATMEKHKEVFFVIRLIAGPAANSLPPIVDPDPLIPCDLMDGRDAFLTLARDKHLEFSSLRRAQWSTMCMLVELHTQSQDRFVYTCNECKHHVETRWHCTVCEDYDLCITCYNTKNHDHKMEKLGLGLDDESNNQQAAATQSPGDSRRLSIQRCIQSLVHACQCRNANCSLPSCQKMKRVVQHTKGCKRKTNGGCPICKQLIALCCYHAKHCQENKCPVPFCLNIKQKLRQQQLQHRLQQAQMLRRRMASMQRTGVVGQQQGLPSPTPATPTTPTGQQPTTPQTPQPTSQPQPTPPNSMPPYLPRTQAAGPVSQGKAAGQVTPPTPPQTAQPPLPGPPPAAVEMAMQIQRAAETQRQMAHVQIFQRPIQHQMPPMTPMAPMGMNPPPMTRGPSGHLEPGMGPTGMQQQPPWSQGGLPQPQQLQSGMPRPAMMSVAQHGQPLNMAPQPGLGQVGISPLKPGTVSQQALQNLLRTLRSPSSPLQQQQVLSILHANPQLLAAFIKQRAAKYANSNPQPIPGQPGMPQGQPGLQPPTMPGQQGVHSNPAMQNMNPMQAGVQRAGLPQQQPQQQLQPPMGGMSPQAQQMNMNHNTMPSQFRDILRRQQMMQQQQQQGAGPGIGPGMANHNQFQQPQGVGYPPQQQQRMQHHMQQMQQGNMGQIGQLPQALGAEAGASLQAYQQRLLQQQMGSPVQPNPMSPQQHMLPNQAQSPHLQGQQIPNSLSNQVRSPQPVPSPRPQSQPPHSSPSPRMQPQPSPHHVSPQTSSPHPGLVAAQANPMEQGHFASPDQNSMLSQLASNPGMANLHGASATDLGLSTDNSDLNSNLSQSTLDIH
Sequence of Bromodomain-containing protein 2 (Homo sapiens) (P25440 whole entry, looked up): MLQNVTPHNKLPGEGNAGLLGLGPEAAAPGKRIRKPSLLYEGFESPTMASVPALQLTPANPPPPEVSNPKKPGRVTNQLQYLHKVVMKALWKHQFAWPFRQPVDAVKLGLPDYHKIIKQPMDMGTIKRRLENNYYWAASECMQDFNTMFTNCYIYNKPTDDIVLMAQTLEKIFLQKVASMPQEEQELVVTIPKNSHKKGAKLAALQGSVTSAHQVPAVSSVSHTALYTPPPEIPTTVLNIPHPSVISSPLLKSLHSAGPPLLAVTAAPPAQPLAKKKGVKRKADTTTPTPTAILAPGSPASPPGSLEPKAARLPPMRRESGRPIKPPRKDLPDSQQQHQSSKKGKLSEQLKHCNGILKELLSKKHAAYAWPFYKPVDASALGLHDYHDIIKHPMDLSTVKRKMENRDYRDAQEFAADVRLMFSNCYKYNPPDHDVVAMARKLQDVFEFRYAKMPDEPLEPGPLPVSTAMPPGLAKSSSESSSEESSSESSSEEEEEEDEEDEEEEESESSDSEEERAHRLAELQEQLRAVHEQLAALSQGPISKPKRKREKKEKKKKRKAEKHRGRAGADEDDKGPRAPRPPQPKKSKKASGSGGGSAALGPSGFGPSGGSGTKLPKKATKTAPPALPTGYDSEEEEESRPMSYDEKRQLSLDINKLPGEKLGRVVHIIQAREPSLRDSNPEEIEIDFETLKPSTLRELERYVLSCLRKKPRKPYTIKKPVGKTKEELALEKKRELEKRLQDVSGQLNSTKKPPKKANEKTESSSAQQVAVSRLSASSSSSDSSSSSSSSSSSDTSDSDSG

## Cc1ccc(-n2nc(C(=O)N3CCN4CCCC4C3)nc2-c2ccc3c(c2)N(C2CCCC2)[C@H](C)C(=O)N3C)cc1 (stereo partly drawn)
[1]
  pIC50: 8.06
[2]
  pIC50: 8.19
[3]
  inhibition activity call (active/inactive): Active
[4]
  inhibition: Active
[5]
  inhibition: Active
[6]
  inhibition: inactive
[7]
  inhibition: Active

## C[C@@H]1C(=O)N(C)c2ccc(-c3nc(C(=O)N4CCN(C)CC4)nn3-c3ccccc3)cc2N1C1CCCC1
[1]
  pIC50: 8.15
[2]
  pIC50: 7.22

## Cc1ccc(-n2nc(C(=O)N3C[C@@H](N)C4(CC4)C3)nc2-c2ccc3c(c2)N(C2CCCC2)[C@H](C)C(=O)N3C)cc1
[1]
  pIC50: 8.21
[2]
  pIC50: 7.36

## Cc1ccc(-n2nc(C(=O)N3CCC4(CCCC4)CC3)nc2-c2ccc3c(c2)N(C2CCCC2)[C@H](C)C(=O)N3C)cc1
[1]
  pIC50: 7.57
[2]
  pIC50: 5.62

## Cc1ccc(-n2nc(C(=O)N3CCC4(CCOC4)CC3)nc2-c2ccc3c(c2)N(C2CCCC2)[C@H](C)C(=O)N3C)cc1
[1]
  pIC50: 8.10
[2]
  pIC50: 6.31

## Cc1ccc(-n2nc(C(=O)N(C)CCN(C)C)nc2-c2ccc3c(c2)N(C2CCCC2)[C@H](C)C(=O)N3C)cc1
[1]
  pIC50: 8.15
[2]
  pIC50: 7.79
[3]
  inhibition activity call (active/inactive): Active
[4]
  inhibition: Active
[5]
  inhibition: Active
[6]
  inhibition: inactive
[7]
  inhibition: Active

## Cc1ccc(-n2nc(C(=O)N3CCN(C)CC3)nc2-c2ccc3c(c2)N(C2CCCC2)[C@H](C)C(=O)N3C)cc1F
[8]
  Tmax: 18 min
[1]
  pIC50: 8.38
[2]
  pIC50: 7.89
[9]
  Cmax: 4970 ng/mL
[10]
  AUC(0-t): 8150 ng·h/mL
[11]
  AUC(0-inf): 8360 ng·h/mL
[12]
  half-life: 90 min
[3]
  inhibition activity call (active/inactive): Active
[4]
  inhibition: Active
[5]
  inhibition: Active
[6]
  inhibition: inactive
[7]
  inhibition: Active

## Cc1ccc(-n2nc(C(=O)N3CC4CCC(C3)N4C)nc2-c2ccc3c(c2)N(C2CCCC2)[C@H](C)C(=O)N3C)cc1
[1]
  pIC50: 8.34
[2]
  pIC50: 8.00
[3]
  inhibition activity call (active/inactive): Active
[4]
  inhibition: Active
[5]
  inhibition: Active
[6]
  inhibition: inactive
[7]
  inhibition: Active

## Cc1ccc(-n2nc(C(=O)N3C4CCC3CN(C)C4)nc2-c2ccc3c(c2)N(C2CCCC2)[C@H](C)C(=O)N3C)cc1
[1]
  pIC50: 8.18
[2]
  pIC50: 8.10
[3]
  inhibition activity call (active/inactive): Active
[4]
  inhibition: Active
[5]
  inhibition: Active
[6]
  inhibition: inactive
[7]
  inhibition: Active

## Cc1onc(-c2ccccc2)c1-c1ccc2c(c1)N(C1CCCC1)[C@H](C)C(=O)N2C
[1]
  pIC50: 7.00

## Cc1ccc(-n2nc(C(=O)N3CCN(C(C)C)CC3)nc2-c2ccc3c(c2)N(C2CCCC2)[C@H](C)C(=O)N3C)cc1
[1]
  pIC50: 8.32
[2]
  pIC50: 6.90

## Cc1ccc(N2C(=O)CSC2c2ccc3c(c2)N(C2CC2)C(C)C(=O)N3C)cc1 (stereo not drawn)
[1]
  pIC50: 6.85

## Cc1sc2c(c1C)C(c1ccc(Cl)cc1)=N[C@@H](CC(=O)OC(C)(C)C)c1nnc(C)n1-2
[13]
  Activity: Active
[14]
  Activity: Active
[15]
  Activity: Active
[16]
  Activity: Active
[17]
  Activity: Active
[18]
  Activity: Active
[19]
  Activity: Active
[20]
  Activity: Active
[21]
  Activity: Active
[22]
  Activity: Active
[23]
  Activity: Active
[24]
  Activity: Active
[25]
  Activity: Active
[26]
  Activity: Active
[27]
  Activity: Active
[28]
  Activity: Active

## Cc1ccc(-n2nc(C(=O)N3C[C@@H](NC(=O)OC(C)(C)C)C4(CC4)C3)nc2-c2ccc3c(c2)N(C2CCCC2)[C@H](C)C(=O)N3C)cc1
[1]
  pIC50: 8.02
[2]
  pIC50: 6.31

## Cc1ccc(-n2nc(C(=O)N3CCCN(C)CC3)nc2-c2ccc3c(c2)N(C2CCCC2)[C@H](C)C(=O)N3C)cc1
[2]
  pIC50: 8.10
[3]
  inhibition activity call (active/inactive): Active
[4]
  inhibition: Active
[5]
  inhibition: Active
[6]
  inhibition: inactive
[7]
  inhibition: Active

## Cc1ccc(-n2nc(C(=O)N3CCN(C)CC3)nc2-c2ccc3c(c2)N(C2CCCC2)[C@H](C)C(=O)N3C)c(C)c1
[1]
  pIC50: 8.35
[2]
  pIC50: 7.75

## C[C@@H]1C(=O)N(C)c2ccc(-c3nc(C(=O)N4CCN(C)CC4)nn3-c3ccc(Cl)cc3)cc2N1C1CCCC1
[1]
  pIC50: 8.17
[2]
  pIC50: 7.31

## CCN1CCN(C(=O)c2nc(-c3ccc4c(c3)N(C3CCCC3)[C@H](C)C(=O)N4C)n(-c3ccc(C)cc3)n2)CC1
[1]
  pIC50: 8.24
[2]
  pIC50: 7.60

## Cc1ccc(-n2nc(C(=O)N3CCN(C4CC4)CC3)nc2-c2ccc3c(c2)N(C2CCCC2)[C@H](C)C(=O)N3C)cc1
[1]
  pIC50: 8.23
[2]
  pIC50: 7.06

## Cc1ccc(-n2nnnc2-c2ccc3c(c2)N(C2CC2)C(C)C(=O)N3C)cc1 (stereo not drawn)
[1]
  pIC50: 7.84
[2]
  pIC50: 7.32

## Cc1ccc(-n2nnnc2-c2ccc3c(c2)N(C2CCCC2)C(C)C(=O)N3C)cc1 (stereo not drawn)
[1]
  pIC50: 8.02
[2]
  pIC50: 5.91
